Measurements taken from ChEMBL document CHEMBL5230178, “6-Bromoindirubin-3'-oxime derivatives are highly active colistin adjuvants against Klebsiella pneumoniae” (RSC Med Chem, 2023).
Activity calls are given as the source filed them. The rule behind the calls is not given here.

What was measured:
Klebsiella pneumoniae [1] = assay: Potentiation of colistin-induced antibacterial activity against colistin-resistant Klebsiella pneumoniae B9 assessed as colistin MIC at 1 uM incubated for 16 hrs by broth microdilution method; type: functional
Summary of the method: (§1)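 Bacteria grown 6 h in CAMHB, diluted to 5×10^5 CFU/mL. Fixed adjuvant concentration added from DMSO stock; an undosed aliquot gives the colistin MIC alone. Colistin serially two-fold diluted in the compound-dosed suspension. MIC taken at 90% growth inhibition versus untreated wells. Fold change is colistin MIC alone over MIC with adjuvant. Duplicate, repeated at least twice.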

Klebsiella pneumoniae [2] = assay: Induction of drug resistance in colistin-resistant Klebsiella pneumoniae B9 assessed as lipid A modification of LPS at 5 uM incubated for 8 hrs by MALDI-TOF analysis; type: functional, organism-based
Summary of the method: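 K. pneumoniae B9 grown 18 h at 37 °C in CAMHB, subcultured to 1×10^6 CFU in 120 mL CAMHB. Left untreated or dosed at 5 μM for 8 h, in duplicate. Cells pelleted, washed with endotoxin-free water, and extracted on-plate with 70% citric acid at 110 °C for 30 min. Norharmane matrix applied, then MALDI-TOF in negative ion mode.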

Klebsiella pneumoniae [3] = assay: Antibacterial activity against Klebsiella pneumoniae B9 assessed as inhibition of bacterial growth at 5 uM measured upto 24 hrs by time-kill assay; type: functional, organism-based
Summary of the method: (§2)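 Overnight CAMHB culture subcultured to 5×10^5 CFU/mL in fresh CAMHB, split into 4 mL aliquots. Dosed with carrier only, adjuvant, colistin, or adjuvant plus colistin. Shaken at 37 °C. At 2, 4, 6, 8 and 24 h, 100 µL sampled, ten-fold serially diluted in CAMHB up to 7 times, plated on LB Lennox agar, incubated overnight at 37 °C, colonies counted.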

Klebsiella pneumoniae [4] = assay: Potentiation of colistin-induced antibacterial activity against colistin-resistant Klebsiella pneumoniae B9 assessed as fold change in colistin MIC at 3 uM incubated for 16 hrs by broth microdilution method; type: functional; summary of the method: as §1
Klebsiella pneumoniae [5] = assay: Antibacterial activity against Klebsiella pneumoniae B9 assessed as inhibition of bacterial growth incubated for 16 hrs by broth microdilution method; type: functional
Summary of the method: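 Broth microdilution in CAMHB. Six-hour culture diluted to 5×10^5 CFU/mL, compound added from DMSO stock, two-fold serial dilution. MIC is the lowest concentration giving 90% growth inhibition versus untreated wells. Run in duplicate, repeated at least twice.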

Klebsiella pneumoniae [6] = assay: Synergistic antibacterial activity against Klebsiella pneumoniae B9 assessed as reduction in colony forming unit measured per ml at 5 uM measured after 2 hrs in the presence of 2 ug/ml of colistin by time-kill assay; type: functional; summary of the method: as §2
Klebsiella pneumoniae [7] = assay: Potentiation of colistin-induced antibacterial activity against colistin-resistant Klebsiella pneumoniae B9 assessed as fold change in colistin MIC at 1 uM incubated for 16 hrs by broth microdilution method; type: functional; summary of the method: as §1
Klebsiella pneumoniae [8] = assay: Potentiation of colistin-induced antibacterial activity against colistin-resistant Klebsiella pneumoniae B9 assessed as fold change in colistin MIC at 5 uM incubated for 16 hrs by broth microdilution method; type: functional; summary of the method: as §1
Escherichia coli [9] = assay: Potentiation of colistin-induced antimicrobial activity against colistin resistant Escherichia coli 25922 harbouring mcr-1 gene assessed as colistin MIC at 5 uM incubated for 16 hrs by broth microdilution method; type: functional; summary of the method: as §1
Pseudomonas aeruginosa [10] = assay: Potentiation of colistin-induced antimicrobial activity against colistin-resistant Pseudomonas aeruginosa TRPA 162 assessed as colistin MIC at 5 uM incubated for 16 hrs by broth microdilution method; type: functional; summary of the method: as §1
Klebsiella pneumoniae [11] = assay: Synergistic antibacterial activity against Klebsiella pneumoniae B9 assessed as reduction in colony forming unit measured per ml at 5 uM measured after 8 hrs in the presence of 0.5 ug/ml of colistin by time-kill assay; type: functional; summary of the method: as §2
Klebsiella pneumoniae [12] = assay: Potentiation of colistin-induced antibacterial activity against colistin resistant Klebsiella pneumoniae B9 assessed as colistin MIC at 5 uM incubated for 16 hrs by broth microdilution method; type: functional; summary of the method: as §1
Klebsiella pneumoniae [13] = assay: Synergistic antibacterial activity against Klebsiella pneumoniae B9 assessed as reduction in colony forming unit at 5 uM measured at 6 to 24 hrs in the presence of 4 ug/ml of colistin by time-kill assay; type: functional, organism-based; settings: time 6-24 hrs; summary of the method: as §2
Escherichia coli [14] = assay: Antimicrobial activity against colistin resistant Escherichia coli 25922 harbouring mcr-1 gene assessed as inhibition of microbial growth incubated for 16 hrs by broth microdilution method; type: functional, organism-based
Summary of the method: (§3)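 Bacteria grown 6 h in cation-adjusted Mueller Hinton broth (CAMHB), subcultured to 5×10^5 CFU/mL. Compound added from DMSO stock and serially two-fold diluted in the culture. Incubated stationary at 37 °C for 16 h. MIC taken as the lowest concentration giving 90% growth inhibition versus untreated wells. Duplicate, repeated at least twice.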

Klebsiella pneumoniae [15] = assay: Synergistic antibacterial activity against Klebsiella pneumoniae B9 assessed as reduction in colony forming unit measured per ml at 5 uM measured after 24 hrs in the presence of 2 ug/ml of colistin by time-kill assay; type: functional; summary of the method: as §2
Acinetobacter baumannii [16] = assay: Potentiation of colistin-induced antimicrobial activity against colistin resistant Acinetobacter baumannii 3941 assessed as assessed as colistin MIC at 5 uM incubated for 16 hrs by broth microdilution method; type: functional; summary of the method: as §1
Klebsiella pneumoniae [17] = assay: Potentiation of colistin-induced antibacterial activity against colistin resistant Klebsiella pneumoniae F2210291 harbouring mcr-1 gene assessed as colistin MIC at 5 uM incubated for 16 hrs by broth microdilution method; type: functional; summary of the method: as §1
[18] = Hemolytic activity in sheep RBC assessed as hemolysis upto 400 uM incubated for 1 hrs by UV-Vis spectrophotometric analysis; type: toxicity, cell-based, Ovis aries; settings: erythrocyte
Summary of the method: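 Defibrinated sheep blood cells washed three times in PBS by centrifugation (10 min, 10,000 rpm), resuspended in 10 mL PBS, compound added. PBS served as 0% lysis and 1% Triton X-100 as 100% lysis. Shaken at 200 rpm, 37 °C, 1 h, then centrifuged. Supernatant diluted 40-fold in water, absorbance read at 540 nm.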

Pseudomonas aeruginosa [19] = assay: Antimicrobial activity against colistin resistant Pseudomonas aeruginosa TRPA 162 assessed as inhibition of microbial growth incubated for 16 hrs by broth microdilution method; type: functional, organism-based; summary of the method: as §3
Klebsiella pneumoniae [20] = assay: Potentiation of colistin-induced antibacterial activity against colistin-resistant Klebsiella pneumoniae B9 assessed as colistin MIC at 3 uM incubated for 16 hrs by broth microdilution method; type: functional; summary of the method: as §1
Acinetobacter baumannii [21] = assay: Antimicrobial activity against colistin resistant Acinetobacter baumannii 3941 assessed as inhibition of microbial growth incubated for 16 hrs by broth microdilution method; type: functional, organism-based; summary of the method: as §3
Klebsiella pneumoniae [22] = assay: Potentiation of colistin-induced antibacterial activity against colistin resistant Klebsiella pneumoniae C3 assessed as colistin MIC at 5 uM incubated for 16 hrs by broth microdilution method; type: functional; summary of the method: as §1
Klebsiella pneumoniae [23] = assay: Potentiation of colistin-induced antibacterial activity against colistin resistant Klebsiella pneumoniae F9 assessed as colistin MIC at 5 uM incubated for 16 hrs by broth microdilution method; type: functional; summary of the method: as §1
Klebsiella pneumoniae [24] = assay: Potentiation of colistin-induced antibacterial activity against colistin resistant Klebsiella pneumoniae I2 assessed as colistin MIC at 5 uM incubated for 16 hrs by broth microdilution method; type: functional; summary of the method: as §1

For `O=C1Nc2cc(Br)ccc2/C1=C1/Nc2cc(Cl)ccc2/C1=N\O`, the MIC (Klebsiella pneumoniae [1]) was 16 µg/mL, the Activity (Klebsiella pneumoniae [2]) was “inactive” and the Activity (Klebsiella pneumoniae [3]) was “inactive”. For the same compound, the “fold change (FC)” value (Klebsiella pneumoniae [4]) was 256, the MIC (Klebsiella pneumoniae [5]) was greater than 200 µM and the “log(activity)” value (Klebsiella pneumoniae [6]) was 2. For the same compound, the “fold change (FC)” value (Klebsiella pneumoniae [7]) was 32, the “fold change (FC)” value (Klebsiella pneumoniae [8]) was 1024 and the MIC (Escherichia coli [9]) was 2 µg/mL. For the same compound, the MIC (Pseudomonas aeruginosa [10]) was greater than 16 µg/mL, the “log(activity)” value (Klebsiella pneumoniae [11]) was 1 and the MIC (Klebsiella pneumoniae [12]) was 0.5 µg/mL. The Activity (Klebsiella pneumoniae [13]) was “Active”, the Activity (Escherichia coli [14]) was “inactive” and the “log(activity)” value (Klebsiella pneumoniae [15]) was 1. The MIC (Acinetobacter baumannii [16]) was greater than 16 µg/mL, the MIC (Klebsiella pneumoniae [17]) was 1 µg/mL and the Activity [18] was “Non-Toxic”. For the same compound, the Activity (Pseudomonas aeruginosa [19]) was “inactive”, the MIC (Klebsiella pneumoniae [20]) was 1 µg/mL and the Activity (Acinetobacter baumannii [21]) was “inactive”. For the same compound, the MIC (Klebsiella pneumoniae [22]) was 1 µg/mL, the MIC (Klebsiella pneumoniae [23]) was 2 µg/mL and the MIC (Klebsiella pneumoniae [24]) was 2 µg/mL.
